PglD inh = inhibitors of Campylobacter jejuni PglD acetyltransferase; purified PglD enzyme, DTNB colorimetric CoA detection; inhibition, % at 12.5 µM; 360,000 compounds, 0.098% hits; AID 602405; in the data active = inhibition above about 16%, passing the limit was not always enough; inconclusive = no clear call, values can overlap the other calls
PGC1a acetyl inh = lowers PGC1a acetylation signal in U2OS cells. AlphaScreen anti-acetyl-lysine; with virally co-expressed GCN5 acetyltransferase. inhibition, % at 15.6 µM. 350,000 compounds, 0.17% hits. AID 651687;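 active = every replicate shows inhibition of at least 40%; inconclusive = mean inhibition at least 40% but some replicate below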
DENV2 CPE = protects cells from dengue virus 2 cytopathic effect. AID 651640. DENV2-infected cells, cytopathic effect rescue, plate reader. 350,000 compounds, 1.7% hits. CPE inhibition, % at 9.99 µM; in the data active = CPE inhibition above about 20%, passing the limit was not always enough; inconclusive = no clear call, values can overlap the other calls; tested in BHK-21 cells
FN deposition inh = fibronectin deposition inhibition; AH1F fibroblasts, Alexa488-fibronectin deposition fluorescence, overnight; inhibition, % at 12.6 µM; 350,000 compounds, 0.086% hits; AID 743247;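 active = mean inhibition across replicates of 30% or more, regardless of how many single replicates reach that level; inconclusive = mean under 30% yet at least half of replicates reach 30%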
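Assay system: AH1F fibroblast monolayer, labelled fibronectin deposition. Amount: 10000 cells per well. Also added: labelled fibronectin 24 nM. Compound: single-point pinned compound. Incubation: cell attachment 1 h, compound and FN exposure overnight. Detection: fluorescence after three HBSS washes, excitation 485 nm, emission 525 nm. Read-out: inhibition of fibronectin deposition signal.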
Env fusion inh = inhibitors of HIV Env-mediated cell fusion. AID 651610. inhibition, % at 12.3 µM. HeLa-JRFL Env/CEM21 cell fusion, luciferase. 360,000 compounds, 1.1% hits;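 active = mean replicate inhibition score of at least 50 and every replicate individually at or above 50; inconclusive = only one of the two criteria met; inactive = mean below 50 and not all replicates reaching 50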
rRNA inh HTS = inhibitors of bacterial rRNA selective over humanized ribosomes | E. coli WT GFP vs humanized-ribosome RFP mutants, fluorescence, 24 h; hits give low values; DMSO median 0, no signal -100 | GFP signal change (wild-type ribosome), % (concentration not given with the values) | 350,000 compounds, 1.6% hits | AID 720706;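 active = significant combined selectivity score with lowered wild-type GFP, culture density cut under 30%, mutant RFP and density less affected; inactive = any of these conditions unmet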
HepG2 tox = HepG2 cell cytotoxicity | shares compounds with rRNA inh HTS | HepG2 viability, ATP luminescence, 72 h | activity change, negative = cytotoxicity, unspecified at 26 µM | 30 tested, under 10 active | AID 743480;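 active = compounds whose fitted half-maximal signal-loss concentration is at most twice their highest valid dose; inconclusive = flat curve with 30 to 70% signal loss, or poor fit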
AID977621 = growth inhibition of wild-type GFP E. coli, dose response, H69 mutant RFP, cherry-pick; AID 977621; 1,900 tested, under 10 active; activity change, negative = inhibition at 50 µM; E. coli wild-type GFP strain growth, fluorescence, 24 h; shares compounds with rRNA inh HTS;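 active = Wild-type ribosome reporter drop at least double the humanized mutant ribosome reporter drop, growth loss under a set limit; inconclusive = no clear call, values can overlap the other calls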;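 note: wild-type GFP and H69 mutant RFP strains grown together 50/50 in each well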
AID977628 = growth of wild-type and h24-humanized E. coli strains – h24 mutant RFP vs wild-type GFP, cherry-pick, dose response | shares compounds with rRNA inh HTS | activity change, negative = inhibition at 50 µM | E. coli WT GFP strain growth, fluorescence, 24 h | AID 977628 | 1,900 tested, under 10 active;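 active = compound lowering the normal-ribosome reporter at least twice as much as the humanized-ribosome reporter, growth loss under a set limit; inconclusive = no clear call, values can overlap the other calls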;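 note: wild-type GFP and h24 humanized RFP strains co-cultured 1 to 1 per well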
Each line names hits and unclear results; the compound was inactive in the other large screens (follow-up assays come after a bar, where shown); ! = a repeat was not active. Sampled rows, rich in hits. Any-hit rate of the full collection: about 3.5%.

O=C(Cn1c(CO)nc2ccccc21)NCCc1ccc(F)cc1	rRNA inh HTS -19 | AID977621 inconclusive
CCOc1ccc(C(C)=O)cc1CN1C(=O)NC2(CCCCCCC2)C1=O	rRNA inh HTS -40 (no result: PglD inh) | AID977621 inactive | AID977628 inactive
Cc1ccc(S(=O)(=O)Nc2cccc3c2O[C@@H](CN(C)S(=O)(=O)c2cccs2)[C@H](C)CN([C@H](C)CO)C3=O)cc1	none (no result: FN deposition inh)
COc1ccc(-c2ccc([C@H]3[C@H]4CN(S(=O)(=O)c5cccs5)CCCCN4[C@H]3CO)cc2)cc1	none (no result: FN deposition inh, Env fusion inh)
O=C(Nc1ccc(C(=O)N2CCOCC2)cc1)C1CCCC1	rRNA inh HTS -4.4 | AID977621 inactive | AID977628 inactive
Cc1cc(Cl)ccc1C(=O)C1CCCN(C(=O)c2cscn2)C1 (centres undefined)	none
Cc1cc(C)nc(SCCC(=O)Nc2ccccc2Cl)n1	rRNA inh HTS -18 (no result: PglD inh, FN deposition inh) | AID977628 inactive
Cc1ccc(Cl)cc1NC(=O)C[n+]1ccc(Cc2ccc([N+](=O)[O-])cc2)cc1	none (no result: PglD inh, PGC1a acetyl inh)
C[C@@H]1NS(=O)(=O)c2c(F)cccc2O[C@@H]1c1ccccc1	rRNA inh HTS -22 (no result: PglD inh, PGC1a acetyl inh) | AID977628 inconclusive
C[C@H]1CCCCO[C@H](CN(C)S(=O)(=O)c2cccs2)[C@@H](C)CN([C@@H](C)CO)C(=O)c2cc(NC(=O)Nc3ccc(F)cc3)ccc2O1	none (no result: FN deposition inh)
O=C(NCCc1ccc(Cl)cc1)c1ccc2nc[nH]c2c1	rRNA inh HTS -32 (no result: PglD inh, FN deposition inh) | AID977628 inconclusive
CCOC(=O)c1c(NC(=O)Cc2cccs2)sc(C)c1C	rRNA inh HTS -34 (no result: FN deposition inh, Env fusion inh) | HepG2 tox inactive
COc1ccc(C(=O)N2C[C@H]3[C@@H](c4ccccc42)[C@@H](CO)N3Cc2ccc(Cl)cc2)cc1	rRNA inh HTS -51 (no result: FN deposition inh, Env fusion inh) | AID977628 inconclusive
Cc1cc(NC(=O)Nc2cccc(C(F)(F)F)c2)n(C)n1	none (no result: PglD inh, PGC1a acetyl inh)
C[C@@H]1CCCCO[C@H](CN(C)S(=O)(=O)c2cn(C)cn2)[C@H](C)CN([C@H](C)CO)C(=O)c2cc(NS(=O)(=O)c3ccc(Cl)cc3)ccc2O1	none
NS(=O)(=O)c1cccc(NC(=O)COc2ncnc3c2cnn3-c2ccccc2)c1	rRNA inh HTS -20 (no result: PglD inh, DENV2 CPE) | AID977621 inconclusive
O=C(O)CSc1nc2ccccc2n1C1CCCCC1	rRNA inh HTS -22 (no result: PglD inh) | AID977621 inactive
O=C(OCC(=O)N1CCOCC1)c1cccc(S(=O)(=O)N2CCCc3ccccc32)c1	DENV2 CPE inconclusive, rRNA inh HTS -18 (no result: PglD inh, PGC1a acetyl inh) | AID977621 inactive | AID977628 inconclusive
CCC(=O)N[C@H]1CC[C@@H](CC(=O)NCc2ccc(OC)cc2)O[C@H]1CO	none (no result: FN deposition inh)
CNc1snc(C)c1C(=O)OC(C)C(=O)Nc1cccc(OC)c1 (centres undefined)	none (no result: Env fusion inh, rRNA inh HTS)
C[C@@H]1CN([C@H](C)CO)C(=O)c2cc(N(C)C)ccc2O[C@@H](C)CCCCO[C@H]1CN(C)S(=O)(=O)c1ccc(F)cc1	none
C[C@@H]1CCCCO[C@H](CN(C)S(=O)(=O)c2cn(C)cn2)[C@@H](C)CN([C@H](C)CO)C(=O)c2cc(NS(=O)(=O)c3ccc(Cl)cc3)ccc2O1	none
Cc1cc(-c2ccc(F)cc2)nc2cc(C(N)=O)nn12	none (no result: PglD inh, DENV2 CPE, FN deposition inh, Env fusion inh, rRNA inh HTS)
CC(C)OC(=O)c1sc2nc(-c3ccccc3)ccc2c1N	rRNA inh HTS -26 (no result: FN deposition inh, Env fusion inh) | AID977621 inactive | AID977628 inconclusive
Cc1ccc(C2(c3noc(CN(C)Cc4cccnc4)n3)CCCC2)cc1	rRNA inh HTS -31 (no result: PglD inh) | AID977628 inconclusive
CNC[C@H]1OCCCC[C@@H](C)Oc2ccc(N)cc2C(=O)N([C@@H](C)CO)C[C@@H]1C	none
CO[C@H]1CN(C)C(=O)c2ccc(NC(=O)Nc3cc(F)ccc3F)cc2OC[C@@H](C)N(C)C[C@H]1C	none
CCCN(C)C[C@H]1Oc2cc(C#Cc3cccnc3)ccc2S(=O)(=O)N([C@H](C)CO)C[C@@H]1C	none (no result: FN deposition inh)
Cc1cc(C)n(CCc2nc(-c3ccc(-c4ccccc4)cc3)cs2)n1	none
COc1ccccc1NC(=O)N1CCCCN2[C@@H](CO)[C@H](c3ccc(C#Cc4ccccc4)cc3)[C@@H]2C1	rRNA inh HTS -30 (no result: FN deposition inh, Env fusion inh) | AID977621 inactive
O=C(C[C@H]1CC[C@H]2[C@@H](COC[C@@H](O)CN2Cc2cc(F)cc(F)c2)O1)NC1CCCC1	none
Cc1ccc(C(=O)Nc2cccc3[nH]c(C(F)(F)F)nc23)cc1	rRNA inh HTS -24 | AID977621 inactive
O=C(Nc1ccc(F)c(Cl)c1)C1CC2CCC1C2 (centres undefined)	rRNA inh HTS -28 (no result: PGC1a acetyl inh) | AID977621 inactive | AID977628 inactive
CC1=CC(C)(C)N(C(=O)CSc2nnc(C)s2)c2ccc(C)cc21	rRNA inh HTS -17 (no result: FN deposition inh, Env fusion inh) | AID977621 inactive | AID977628 inconclusive
CCOc1ccc(NC(=O)CCc2nnc3ccc(N4CCC(C)CC4)nn23)cc1	rRNA inh HTS -20 (no result: PGC1a acetyl inh) | AID977621 inactive
Cc1ccc(NS(=O)(=O)c2ccc3c(c2)CCC(=O)N3)cc1C	rRNA inh HTS -23! | AID977621 inactive | AID977628 inconclusive
COc1ccc(CCC(=O)NNC(=O)c2ccc(F)cc2)cc1	none
CSc1ccc(CN(C)C(=O)C(c2ccccc2)c2ccccc2)cc1	rRNA inh HTS -21 | AID977621 inactive | AID977628 inconclusive
COc1ccc(NC(=O)Nc2ccc3c(c2)C(=O)N([C@H](C)CO)C[C@@H](C)[C@H](CN(C)C(=O)Nc2ccc4c(c2)OCO4)OCCCC[C@@H](C)O3)cc1	none (no result: FN deposition inh)
COc1cccc(CC(=O)OC(C)C(=O)NCc2ccc3c(c2)OCO3)c1 (centres undefined)	rRNA inh HTS -31 (no result: PglD inh) | AID977621 inconclusive | AID977628 inconclusive
CC(C)CC(c1nnnn1Cc1cccs1)N1CCN(c2nc3ccccc3s2)CC1 (centres undefined)	none (no result: DENV2 CPE, rRNA inh HTS)
CC(=O)Nc1cccc(NC(=O)CCN2C(=O)c3ccccc3S2(=O)=O)c1	rRNA inh HTS -14 (no result: PGC1a acetyl inh, FN deposition inh) | AID977621 inconclusive | AID977628 inactive
O=C(CCNC(=O)c1ccco1)Nc1cccc(Br)c1	rRNA inh HTS -20 (no result: PglD inh) | AID977621 inactive | AID977628 inconclusive
C[C@H]1CN([C@@H](C)CO)C(=O)c2c(c3ccccc3n2C)-c2ccccc2CO[C@@H]1CN(C)C(=O)Nc1cccc(C(F)(F)F)c1	none (no result: PglD inh, Env fusion inh)
C/C=C/c1cnc2c(c1)C(=O)N([C@H](C)CO)C[C@H](C)[C@@H](CN(C)Cc1cncnc1)O2	none
Cc1noc(C)c1NC(=O)Nc1ccc2c(c1)C(=O)N([C@@H](C)CO)C[C@@H](C)[C@@H](CN(C)C(=O)Nc1ccccc1)OCCCC[C@H](C)O2	none
O=C(O)c1ccccc1C(=O)N1CCN(Cc2ccc3c(c2)OCO3)CC1	none
CN(C)CCCN(C(=O)COc1ccc(Cl)cc1)c1nc2ccc(F)cc2s1	rRNA inh HTS -23 | AID977621 inactive | AID977628 inactive
Cc1nc(SCC(=O)Nc2ccc3c(c2)OCCO3)nc(C)c1C	rRNA inh HTS -18 | AID977621 inactive
